Source: ChEMBL document CHEMBL3045003, “Divalent and oxabridged neonicotinoids constructed by dialdehydes and nitromethylene analogues of imidacloprid: design, synthesis, crystal structure, and insecticidal activities” (2010)

Key:
Assay type in all cases: functional
[1] = tested on: Aphis craccivora; assay: Insecticidal activity against apterous adult stage of Aphis craccivora (cowpea aphid) in horsebean leaves assessed as mortality at 500 mg/l at 25 +/-1 degC treated for 5 secs measured after 24 hr by leaf-dip method
Outline: (§1)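 Leaf-dip assay: horsebean leaves carrying 40-60 apterous adults were dipped in diluted compound, excess liquid was blotted off with filter paper, and they were held at 25 ± 1 °C, 50% RH. Controls were water containing Triton X-100. Mortality was scored 24 h after treatment, with three repetitions per treatment. Data were adjusted and subjected to probit analysis.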

[2] = tested on: Mythimna separata; assay: Insecticidal activity against second instar larval stage of Mythimna separata (Oriental armyworm) in compound pretreated corn leaves assessed as mortality at 25 +/-1degC after 48 hr
[3] = tested on: Mythimna separata; assay: Insecticidal activity against second instar larval stage of Mythimna separata (Oriental armyworm) in compound pretreated corn leaves assessed as mortality at 500 mg/l at 25 +/-1 degC after 48 hr
[4] = tested on: Aphis craccivora; assay: Insecticidal activity against apterous adult stage of Aphis craccivora (cowpea aphid) in horsebean leaves assessed as mortality at 25 +/-1 degC treated for 5 secs measured after 24 hr by leaf-dip method; outline: as §1
[5] = tested on: Nilaparvata lugens; assay: Toxicity ratio of imidacloprid LC50 to compound LC50 for macropterous adult stage of imidaclopride-sensitive Nilaparvata lugens (brown planthopper) after 48 hr by microtopical application technique
Outline: (§2)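 Toxic ratio is imidacloprid's baseline-toxicity LC50 divided by the compound's LC50. LC50 values come from topical application of acetone solutions (0.08 μL droplet, prothorax notum, CO2 anesthesia) to unmated macropterous females aged 2-3 days, about 30 per concentration, three repeats. Insects were reared on seedlings at 25 ± 1 °C, and values were derived by probit analysis.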

[6] = tested on: Nilaparvata lugens; assay: (§3) Insecticidal activity against macropterous adult stage of imidaclopride-resistant Nilaparvata lugens (brown planthopper) assessed as concentration required to induce mortality per pest at 25 +/-1 degC applied topically to the prothorax notum of insect prior to rearing on rice seedlings measured after 48 hr by microtopical application technique
Outline: (§4)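 Microtopical application on unmated macropterous adult females aged 2-3 days. Compounds were serially diluted in acetone, and a 0.08 μL droplet was applied to the prothorax notum under CO2 anesthesia. About 30 insects were used per concentration, with three repeats; controls received acetone. Insects were then reared on soilless seedlings at 25 ± 1 °C, 16/8 h light/dark. LC50 (ng/pest) was obtained from probit regression lines.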

[7] = tested on: Nilaparvata lugens; assay: Toxicity ratio of imidacloprid LC50 to compound LC50 for macropterous adult stage of imidaclopride-resistant Nilaparvata lugens (brown planthopper) after 48 hr by microtopical application technique; outline: as §2
[8] = tested on: Nilaparvata lugens; assay: as §3, with “imidaclopride-sensitive” for “imidaclopride-resistant”; outline: as §4

Row | SMILES | mortality at 500 µg/mL [1] | LC50 [2] | mortality at 500 µg/mL [3] | LC50 [4] | RatioLC50 [5] | LC50 [6] | RatioLC50 [7] | LC50 [8]
1 | O=[N+]([O-])/C=C1/NCCN1Cc1ccc(Cl)nc1 | 100% | 70.9 µM | 100% | 5.12 µM |  |  |  | 
2 | O=[N+]([O-])C1=C2N(Cc3ccccc3)CCN2[C@@H]2CC[C@H]1O2 | 13.6% |  | 0% |  |  |  |  | 
3 | O=[N+]([O-])C1=C2N(Cc3ccc(Cl)cc3)CCN2[C@@H]2CC[C@H]1O2 | 95.7% |  | 0% |  |  |  |  | 
4 | O=[N+]([O-])/C(=C1/NCCN1Cc1ccc(Cl)nc1)C(O)/C=C(\C1=NCCN1Cc1ccc(Cl)nc1)[N+](=O)[O-] (configuration not stated) | 78.1% | 195 µM | 100% |  |  |  |  | 
5 | COC(/C=C(\C1=NCCN1Cc1ccc(Cl)nc1)[N+](=O)[O-])/C(=C1\NCCN1Cc1ccc(Cl)nc1)[N+](=O)[O-] (configuration not stated) | 97.7% |  | 100% |  |  |  |  | 
6 | O=[N+]([O-])/C(=C/C/C=C(\C1=NCCN1Cc1ccc(Cl)nc1)[N+](=O)[O-])C1=NCCN1Cc1ccc(Cl)nc1 | 100% | 28 µM | 100% | 9.51 µM |  |  |  | 
7 | O=[N+]([O-])C1=C2N(Cc3ccc(Cl)nc3)CCN2[C@@H]2CC[C@H]1O2 | 100% | 38.7 µM | 100% | 4.71 µM | 1.77 | 0.4925 ng | 40.4 | 0.0742 ng
8 | O=[N+]([O-])C1=C2N(Cc3cnc(Cl)s3)CCN2[C@@H]2CC[C@H]1O2 | 100% | 49.6 µM | 100% | 8.83 µM |  |  |  | 
9 | O=[N+]([O-])/N=C1\NCCN1Cc1ccc(Cl)nc1 [IMIDACLOPRID] | 100% | 125 µM | 100% | 35 µM | 1 | 22.1614 ng | 1 | 0.1316 ng
